High-throughput results deposited in PubChem BioAssay by several laboratories.
Statin myotox sup = protects C2C12 myotubes from simvastatin toxicity; ATP luminescence, 48 h; scaled: DMSO 0, geranylgeraniol control 100; rescue of ATP level, % at 7.49 µM; 330,000 tested, 0.78% active;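 active = mean ATP rescue above about 67%, or every replicate alone reaching that limit, limit read from the data, passing the limit was not always enough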;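 note: myotubes were challenged with 10 µM simvastatin during compound exposure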
ASAP1 inh = ASAP1 ArfGAP inhibition. 360,000 tested, 0.19% active. inhibition, % at 16.5 µM. Q9ULH1. ASAP1-stimulated ARF1 GTP hydrolysis, GDP FP detection. AID 624377; in the data active = inhibition above about 25%;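 note: 0% = vehicle with enzyme and substrate and 100% = no enzyme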
SUMO Mot1 rescue = SUMOylation pathway inhibition by Mot1-301 growth rescue | S. cerevisiae Mot1-301 growth rescue, ATP luminescence, 38.5C; percent above DMSO median, 100 means doubled | growth rescue, % at 18.8 µM | 320,000 tested, 1% active | AID 2716;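 active = every valid replicate shows activation above 250% relative to neutral control wells; inactive = the rest, any valid replicate at or below 250%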;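 note: OY570 slx delta 5 strain wells were the positive control but not used for scaling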
APOBEC3A inh = human APOBEC3A DNA deaminase inhibition | P31941 | recombinant A3A, FAM/TAMRA ssDNA deamination fluorescence | inhibition, % at 20 µM | 330,000 tested, 0.41% active | AID 493011;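 active = at least 40% inhibition at 20 µM here, with at most 30% in a related deaminase screen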;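 note: plate controls were A3A with DMSO for no effect and wells lacking A3A enzyme for full effect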
A3G deaminase = inhibitors of human APOBEC3G DNA deaminase; recombinant A3G, ssDNA deamination FAM/TAMRA fluorescence; AID 493012; inhibition, % at 20 µM; 330,000 tested, 0.28% active; Q9HC16;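 active = inhibition of at least 40% at 20 µM, with no more than 30% in the related APOBEC3A deaminase screen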;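 note: plate controls were DMSO wells with A3G for no effect and wells lacking A3G enzyme for full effect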
Target sequence (Q9HC16 whole entry, looked up): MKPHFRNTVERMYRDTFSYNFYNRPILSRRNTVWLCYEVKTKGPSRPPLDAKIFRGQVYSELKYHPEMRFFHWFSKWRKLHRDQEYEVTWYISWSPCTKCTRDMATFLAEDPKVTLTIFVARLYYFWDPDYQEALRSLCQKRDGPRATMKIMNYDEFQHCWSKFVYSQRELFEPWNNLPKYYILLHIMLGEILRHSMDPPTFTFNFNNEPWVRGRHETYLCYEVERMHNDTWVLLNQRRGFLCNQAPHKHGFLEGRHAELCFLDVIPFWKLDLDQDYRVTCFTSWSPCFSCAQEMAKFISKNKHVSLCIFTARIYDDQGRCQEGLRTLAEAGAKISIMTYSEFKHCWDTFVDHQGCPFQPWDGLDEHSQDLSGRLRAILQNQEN
ARFGAP1 inhibitor = rat ARFGAP1 inhibition | AID 651572 | Arfgap1-stimulated ARF1 GTP hydrolysis, GDP FP detection | Q62848 | inhibition, % at 16.5 µM | 360,000 tested, 0.26% active;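 active = inhibition above a per-plate limit, mean inhibition of low control wells plus 3 SD, cut at about 25% in these data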;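 note: 0% = DMSO wells with enzyme and 100% = wells lacking Arfgap1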
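System: truncated rat Arfgap1 GAP domain / Medium: HEPES-based buffer, pH 7.5 / Also added: N-terminally truncated human ARF1-GTP substrate / Incubation: enzyme reaction 120 min at 25 °C after 20 min preincubation / Measured by: FP of antibody-bound GDP Alexa 633 tracer, ex 620/em 688 nm / Replicates: singlicate, each compound tested once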
A3A conf = confirmation of human APOBEC3A DNA deaminase inhibitors; shares compounds with APOBEC3A inh; recombinant A3A, ssDNA deaminase UDG fluorescence assay; inhibition, % at 20 µM; 1,400 tested, 63% active; AID 493151;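 active = inhibition reaching a set limit, 80% of the first screen's cutoff, at 20 µM in any replicate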;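 note: plate controls were DMSO wells with A3A for no effect and wells lacking A3A enzyme for full effect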
UDG A3A counter = UDG inhibition in APOBEC3A counter-screen; shares compounds with APOBEC3A inh; UDG counterscreen, FAM/TAMRA uracil oligo fluorescence; inhibition, % at 20 µM; 1,000 tested, under 10 active; call rule not given here
* hit, by the source's call; / = no result shown. Hits are enriched below; roughly 2.1% of the tested compounds scored in any of these assays.

SMILES	Statin myotox sup	ASAP1 inh	SUMO Mot1 rescue	APOBEC3A inh	A3G deaminase	ARFGAP1 inhibitor	A3A conf	UDG A3A counter
CCN1C(=NCCCCO)N[C@@H](c2cccc(F)c2)C(C(=O)OC)=C1C	4	-6	-11	51*	6	11	58*	0
CCC(=O)Nc1ccc(-c2nnc(SCC(=O)Nc3nccs3)n2C)cc1	1	-6	6	53*	29	8	13	/
Cc1ccc(S(=O)(=O)N(CCC(=O)N2CCOCC2)c2ccccc2)cc1	/	0	/	62*	9	0	27	/
CCOC(=O)C1CCN(C(=O)C(C)Sc2nnc3ccccn23)CC1 (centres undefined)	5	6	-8	60*	-1	-1	7	3
COc1cccc2c1C(=O)c1c(O)c3c(c(O)c1C2=O)C[C@](O)(C(C)=O)C[C@H]3O[C@@H]1C[C@@H](N)[C@@H](O)[C@@H](C)O1	-151	5	-7	50*	24	4	42*	/
O=C(Nc1ccc2ncccc2c1)c1ccccc1Cl	5	-6	4	46*	6	-3	75*	-2
O=C(O)c1cccc(-n2cccc2/C=C2/NC(=O)N(Cc3ccccc3F)C2=O)c1	/	8	-4	62*	11	0	62*	-1
O=C1Nc2ccccc2/C1=N/c1sc2c(c1C(=O)NCCc1ccccc1)CCCC2	17	-21	-9	44*	-2	2	-4	1
CC1CN(S(=O)(=O)c2cccc(C(=O)OCc3cc(=O)oc4cc(O)ccc34)c2)CC(C)O1 (centres undefined)	2	-2	-12	12	1	2	/	/
COc1ccccc1NCCC(=O)OCC(=O)NCc1ccco1	17	-4	64	44*	25	9	24*	1
C/C(N)=C(/C#N)C(=O)CSc1nc2ccccc2c(=O)n1Cc1ccc(F)cc1	-13	-11	-1	47*	15	0	26	/
Cc1cccc(NC(=O)CNC(=O)Cn2ncc(Cl)c(Cl)c2=O)c1C	8	/	3	49*	20	/	38*	2
O=C(C[C@@H]1CC[C@H]2[C@@H](COC[C@@H](O)CN2S(=O)(=O)c2ccc(F)cc2)O1)NCC1CC1	7	/	/	/	/	/	/	/
Cc1ccc(CCCOC(=O)C[N+]2(C)CCOCC2)cc1	-17	13	213	42*	24	2	89*	4
CCCCCCNC(=O)c1cc(-c2ccco2)nc2ccccc12	/	0	119	62*	21	2	54*	0
CC(=O)Nc1ccc(NC(=O)c2cc(=O)c3ccc(C)cc3o2)cc1	-2	3	-10	0	-1	22	/	/
N#C/C(=C/c1ccc(OCc2ccc(C(=O)O)cc2)cc1)C(=O)Nc1ccccc1	8	/	-4	79*	16	/	75*	-3
C[C@H]1CN([C@@H](C)CO)C(=O)CCCn2nncc2CO[C@H]1CN(C)CC1CC1	-14	/	/	/	/	/	/	/
COc1cccc(CC2(CO)CCN(Cc3ccc4cccc(F)c4n3)CC2)c1	/	9	-14	1	-4	0	/	/
CCN1CCN(c2ccc(NC(=O)c3cc4ccccc4cc3OC)cc2C)CC1	10	11	58	41*	7	3	73*	-4
O=C(Nc1ccc(F)cc1)Nc1ccc2c(c1)[C@H]1C[C@H](CC(=O)N3CCOCC3)O[C@H](CO)[C@H]1O2	1	/	/	/	/	/	/	/
CCCCn1c2c(c(=N)c3ccccc31)CCC2	/	-11	9	88*	23	-3	41*	2
Cc1ccc(S(=O)(=O)NCCc2ccncc2)cc1	/	-3	-8	-1	-11	1	/	/
CCN1/C(=C2\C(=O)N(c3ccccc3)N=C2C)C=Cc2cc(C)ccc21	/	-2	/	49*	18	1	21	/
COc1cccc2c1C(=O)c1c(O)c3c(c(O)c1C2=O)CC(O)(C(C)=O)CC3OC1CC(O)C(O)C(C)O1 (centres undefined)	/	5	/	/	/	17	/	/
C[C@@H]1CN([C@H](C)CO)C(=O)c2cc(N(C)C)ccc2O[C@@H](C)CCCCO[C@H]1CN(C)C(=O)Nc1cccc2ccccc12	34	/	/	/	/	/	/	/
